# Test results published in ChEMBL document CHEMBL2203014, “Structure-Based Design of Potent and Selective CK1γ Inhibitors” (ACS Med Chem Lett, 2012).
# Assays:
# [1] = molecular target: Glycogen synthase kinase-3 beta (Homo sapiens, UniProt P49841)
# [2] = molecular target: T1, Casein kinase I isoform gamma-2 (Homo sapiens, UniProt P78368)
# [3] = molecular target: Casein kinase I isoform alpha (Homo sapiens, UniProt P48729); assay: Inhibition of CK1-alpha using biotin[long chain]-KKRRRAL{pS}VATLPGL substrate in presence of 8 uM ATP
# Casein kinase I isoform alpha, sequence (P48729 whole entry, canonical isoform): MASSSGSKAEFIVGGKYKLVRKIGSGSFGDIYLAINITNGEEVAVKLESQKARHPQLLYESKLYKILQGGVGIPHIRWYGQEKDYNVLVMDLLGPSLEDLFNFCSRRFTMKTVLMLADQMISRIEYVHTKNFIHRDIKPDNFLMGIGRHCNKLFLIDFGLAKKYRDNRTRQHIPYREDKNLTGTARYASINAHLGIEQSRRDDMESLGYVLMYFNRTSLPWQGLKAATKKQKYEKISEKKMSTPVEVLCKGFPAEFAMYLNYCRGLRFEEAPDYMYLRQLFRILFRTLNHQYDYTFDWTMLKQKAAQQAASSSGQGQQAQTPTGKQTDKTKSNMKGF
# [4] = molecular target: Casein kinase I isoform delta (Homo sapiens, UniProt P48730)
# Casein kinase I isoform delta, sequence (P48730 whole entry, canonical isoform): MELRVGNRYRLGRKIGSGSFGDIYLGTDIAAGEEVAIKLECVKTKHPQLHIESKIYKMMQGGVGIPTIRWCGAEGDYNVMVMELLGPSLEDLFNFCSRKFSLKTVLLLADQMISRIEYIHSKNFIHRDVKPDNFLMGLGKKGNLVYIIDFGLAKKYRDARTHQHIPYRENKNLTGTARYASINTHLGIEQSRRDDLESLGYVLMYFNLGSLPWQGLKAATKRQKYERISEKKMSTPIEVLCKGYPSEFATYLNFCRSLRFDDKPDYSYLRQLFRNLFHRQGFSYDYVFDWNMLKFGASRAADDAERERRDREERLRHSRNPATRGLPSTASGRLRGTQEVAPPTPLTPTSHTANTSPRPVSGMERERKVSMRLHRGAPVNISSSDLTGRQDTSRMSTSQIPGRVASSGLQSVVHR
# [5] = Cmax in […] mouse at 30 mg/kg, po; type: ADME, organism-based; set-up: dose 30 mg/kg, route oral; conditions: in vivo
# Outline: (§1)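 Oral PK in male CD1 mice, 3 animals per study, dosed at 30 mg/kg po. Vehicle: 10.0% Pluronic F68 / 30.0% HPBCD / 60.0% water with MSA, pH 2.5. Cmax, t1/2, Tmax and AUC were taken from plasma exposure.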
# [6] = molecular target: T1, Casein kinase I isoform gamma-2; assay: Inhibition of human CK1-gamma2 in HEK293 cells assessed as inhibition of doxcycline-induced LRP6 phosphorylation after 2 hrs by electrochemiluminescence analysis; type: cell-based
# Mus musculus = assay: Inhibition of CK1-gamma-mediated LRP6 phosphorylation in HEK293 cells xenografted in nude mouse at 50 mg/kg, po after 6 hrs by electrochemiluminescent assay; type: functional; conditions: HEK293, 6 h
# Outline: (§2)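 Athymic nude mice carried subcutaneous tumors of HEK293 cells constitutively expressing LRP6 with doxycycline-inducible CK1γ. Doxycycline (0.5 mg/mL) was given in drinking water for 24 h to stimulate LRP6 phosphorylation, then compound was dosed orally at 50 mg/kg. Tumor and plasma were collected 6 h post-dose. Tumor phospho-LRP6 was quantified by electrochemiluminescent assay, and plasma total and unbound exposure were determined.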
# [7] = Plasma concentration in HEK-293 cells xenografted in nude mouse at 50 mg/kg, po after 6 hrs; type: ADME, organism-based, HEK293; set-up: dose 50 mg/kg, route oral
# Outline: as §2
# [8] = Selectivity ratio of IC50 for CK1-alpha to IC50 for CK1-gamma2
# Plasma = assay: Unbound concentration in HEK293 cells xenografted in nude mouse at 50 mg/kg, po after 6 hrs; type: ADME, organism-based; set-up: dose 50 mg/kg, route oral; conditions: in vivo
# Outline: as §2
# [9] = Tmax in […] mouse at 30 mg/kg, po; type: ADME, organism-based; set-up: dose 30 mg/kg, route oral; conditions: in vivo
# Outline: as §1
# [10] = Intrinsic clearance in human liver microsomes at 1 uM after 30 mins; type: ADME, Microsome; conditions: read-out: CLH
# Outline: (§3)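 Liver microsome turnover (human or rat): compound at 1 μM incubated with microsomes for 30 min. Intrinsic clearance reported in μL/(min·mg).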
# [11] = Plasma protein binding in rat; type: ADME, cell-free; conditions: read-out: PPB (converted)
# [12] = Intrinsic clearance in rat liver microsomes at 1 uM after 30 mins; type: ADME, Microsome; conditions: read-out: CLH
# Outline: as §3
# [13] = Selectivity ratio of IC50 for CK1-delta to IC50 for CK1-gamma2
# [14] = Half life in […] mouse at 30 mg/kg, po; type: ADME, organism-based; set-up: dose 30 mg/kg, route oral; conditions: in vivo
# Outline: as §1
# [15] = molecular target: T1, Casein kinase I isoform gamma-2; assay: Inhibition of CK1-gamma2 in human RKO cell assessed as inhibition of Wnt3a-induced Wnt signaling treated 1 hr prior to Wnt3a ligand addition measured after 18 to 24 hrs by luciferase reporter gene assay
# [16] = Plasma protein binding in mouse; type: ADME, cell-free; conditions: read-out: PPB (converted)
# [17] = AUC in […] mouse at 30 mg/kg, po; type: ADME, organism-based; set-up: dose 30 mg/kg, route oral; conditions: plasma
# Outline: as §1
# T1 sequence (P78368 whole entry, canonical isoform): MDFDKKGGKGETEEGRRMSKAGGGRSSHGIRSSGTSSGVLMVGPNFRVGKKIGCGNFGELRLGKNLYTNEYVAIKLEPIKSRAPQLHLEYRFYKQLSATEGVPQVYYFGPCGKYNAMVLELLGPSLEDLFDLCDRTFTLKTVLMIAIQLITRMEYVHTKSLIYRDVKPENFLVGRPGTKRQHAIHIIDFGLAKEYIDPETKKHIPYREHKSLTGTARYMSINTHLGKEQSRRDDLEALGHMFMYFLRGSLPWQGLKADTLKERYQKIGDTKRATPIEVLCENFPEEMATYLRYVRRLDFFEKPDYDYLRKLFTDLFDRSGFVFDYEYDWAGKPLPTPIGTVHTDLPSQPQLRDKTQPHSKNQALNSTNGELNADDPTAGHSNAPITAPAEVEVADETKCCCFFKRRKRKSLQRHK
# Glycogen synthase kinase-3 beta, sequence (P49841 whole entry, canonical isoform): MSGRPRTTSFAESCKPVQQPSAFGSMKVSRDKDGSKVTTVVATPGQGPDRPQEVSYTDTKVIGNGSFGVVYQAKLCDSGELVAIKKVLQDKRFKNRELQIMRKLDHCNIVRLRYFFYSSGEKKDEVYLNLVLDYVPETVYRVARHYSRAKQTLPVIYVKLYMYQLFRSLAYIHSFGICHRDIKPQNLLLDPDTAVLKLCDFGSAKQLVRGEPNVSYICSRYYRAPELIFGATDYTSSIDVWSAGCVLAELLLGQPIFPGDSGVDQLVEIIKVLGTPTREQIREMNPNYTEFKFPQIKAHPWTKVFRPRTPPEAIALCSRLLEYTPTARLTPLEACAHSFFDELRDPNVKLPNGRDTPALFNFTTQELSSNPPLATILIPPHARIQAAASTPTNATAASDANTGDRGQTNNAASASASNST
Structure (SMILES),IC50 [1] [nM],IC50 [2] [nM],IC50 [3] [nM],IC50 [4] [nM],Ratio IC50 [8],IC50 [15] [nM],further results
COc1cnc(COc2ccc(F)c(F)c2)cc1-c1cc2c([nH]1)CCNC2=O,10800,5,251,40,50,254,Cmax [5]: 9720 nM; IC50 [6]: 200 nM; inhibition in vivo at 50 mg/kg (Mus musculus): 42%; concentration at 6 h [7]: 2700 nM; Concentration (Plasma): 130 nM; Tmax [9]: 0.33 h; microsomal CLint at 1 µM [10]: 59 µL/min/mg; fraction unbound [11]: 0.031; microsomal CLint at 1 µM [12]: 46 µL/min/mg; Ratio IC50 [13]: 8; half-life [14]: 2.7 h; fraction unbound [16]: 0.049; AUC [17]: 15.4 µM·h
COc1cnc(COc2cc(F)c(F)cc2C)cc1-c1cc2c([nH]1)CCNC2=O,38100,4,–,–,–,44,Cmax [5]: 560 nM; IC50 [6]: 87 nM; Tmax [9]: 1.17 h; microsomal CLint at 1 µM [10]: 177 µL/min/mg; microsomal CLint at 1 µM [12]: 106 µL/min/mg; half-life [14]: 1.4 h; fraction unbound [16]: 0.008; AUC [17]: 2.1 µM·h
COc1cnc(CCc2ccc(F)cc2)nc1-c1cc2c([nH]1)CCNC2=O,25600,17,–,–,–,–,–
COc1cnc(OCc2ccc(F)cc2)nc1-c1cc2c([nH]1)CCNC2=O,> 30000,80,95,168,–,–,–
COc1cnc(COc2ccc(F)cc2)cc1-c1cc2c([nH]1)CCNC2=O,7830,5,–,–,–,584,–
COc1cnc(Oc2ccccc2)nc1-c1cc2c([nH]1)CCNC2=O,> 62500,853,18500,4860,–,–,–
COc1cnc(CCc2ccc(F)cc2)cc1-c1cc2c([nH]1)CCNC2=O,> 62500,–,–,–,–,–,–
COc1cnc(COc2ccc(F)cc2C)cc1-c1cc2c([nH]1)CCNC2=O,53300,3,442,59,147,537,Ratio IC50 [13]: 20

# Stronger by IC50 [1], values ahead:
IC50 [1] [nM],IC50 [2] [nM],IC50 [3] [nM],IC50 [4] [nM],Ratio IC50 [8],IC50 [15] [nM],Structure (SMILES),further results
98,33,19,22,–,–,COc1cnc(NCc2ccccc2)nc1-c1cc2c([nH]1)CCNC2=O,–
1120,24,146,58,6,–,COc1cnc(COc2ccc(F)cc2)nc1-c1cc2c([nH]1)CCNC2=O,–
16,8,–,–,–,–,COc1cnc(Nc2ccccc2)nc1-c1cc2c([nH]1)CCNC2=O,–
1220,50,–,–,–,–,COc1cnc(/C=C/c2ccc(F)cc2)nc1-c1cc2c([nH]1)CCNC2=O,–
4000,3,225,36,75,394,COc1cnc(COc2ccc(F)cc2F)cc1-c1cc2c([nH]1)CCNC2=O,Ratio IC50 [13]: 12
1.49,8,9,68,1,> 3330,COc1cnc(-c2cnc3ccccc3c2)nc1-c1cc2c([nH]1)CCNC2=O,IC50 [6]: 348 nM; Ratio IC50 [13]: 8
